Measurements: ChEMBL document CHEMBL2417388, “Design and synthesis of (4E)-4-(4-substitutedbenzylideneamino)-3-substituted-2,3-dihydro-2-thioxothiazole-5-carbonitrile as novel A2A receptor antagonists” (Bioorg Med Chem, 2013)
Calls of active or inactive are those of the source. No cut-off for these calls is given here.

What was measured:
HEK293 = assay: Selectivity ratio of Ki for human A1 receptor expressed in HEK293 cell membranes to Ki for human A2A receptor expressed in HEK293 cell membranes; type: cell-based
Adenosine receptor A1 = molecular target: T1, Adenosine receptor A1 (Homo sapiens, UniProt P30542); assay: Displacement of [3H]DPCPX from human A1 receptor expressed in HEK293 cell membranes after 60 mins by scintillation counting
T1 sequence (P30542 whole entry): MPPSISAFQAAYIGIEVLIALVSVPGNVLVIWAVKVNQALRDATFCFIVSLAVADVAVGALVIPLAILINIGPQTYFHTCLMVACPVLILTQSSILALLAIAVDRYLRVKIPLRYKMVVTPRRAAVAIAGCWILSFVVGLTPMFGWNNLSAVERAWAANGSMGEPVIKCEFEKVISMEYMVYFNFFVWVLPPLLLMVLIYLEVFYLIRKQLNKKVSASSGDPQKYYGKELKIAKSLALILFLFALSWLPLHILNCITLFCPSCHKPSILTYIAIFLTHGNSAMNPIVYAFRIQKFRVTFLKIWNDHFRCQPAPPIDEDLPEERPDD

Mus musculus [1] = assay: Inhibition of haloperidol-induced catalepsy in Swiss albino mouse at 10 mg/kg, ip administered 30 mins prior haloperidol challenge measured after 120 mins; type: functional, organism-based; parameters: dose 10 mg/kg
How it was run: (§1)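 Adult male Swiss albino mice (4–6 weeks, 20–30 g), four per group. Compound given ip at 5–20 mg/kg, with 1% acacia in saline as vehicle control. […] Catalepsy scored over time up to 120 min. Mean ± SEM, n = 4, one-way ANOVA and Kruskal–Wallis test.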

Mus musculus [2] = assay: Inhibition of haloperidol-induced catalepsy in Swiss albino mouse at 5 to 20 mg/kg, ip administered 30 mins prior haloperidol challenge measured after 120 mins; type: functional, organism-based; how it was run: as §1
Adenosine receptor A2a = Adenosine receptor A2a (Homo sapiens, UniProt P29274); assay: Displacement of [3H]ZM241385 from human A2A receptor expressed in HEK293 cell membranes after 60 mins by scintillation counting
Adenosine receptor A2a, sequence (P29274 whole entry): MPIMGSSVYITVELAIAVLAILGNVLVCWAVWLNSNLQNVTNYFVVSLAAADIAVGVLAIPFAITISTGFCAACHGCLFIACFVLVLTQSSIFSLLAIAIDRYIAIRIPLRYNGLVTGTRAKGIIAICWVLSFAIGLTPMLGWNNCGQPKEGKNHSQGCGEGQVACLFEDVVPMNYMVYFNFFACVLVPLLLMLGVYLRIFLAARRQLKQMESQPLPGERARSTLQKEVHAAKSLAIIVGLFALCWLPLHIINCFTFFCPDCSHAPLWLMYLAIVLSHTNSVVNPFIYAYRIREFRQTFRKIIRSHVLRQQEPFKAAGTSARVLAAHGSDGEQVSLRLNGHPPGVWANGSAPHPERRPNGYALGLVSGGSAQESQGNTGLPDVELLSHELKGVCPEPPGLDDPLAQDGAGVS

SMILES	Ki (Adenosine receptor A1)	Ki (Adenosine receptor A2a)	Ratio Ki (HEK293)	inhibition (Mus musculus [1])	inhibition (Mus musculus [2])
N#Cc1sc(=S)n(-c2ccccc2)c1/N=C/c1ccc(Cl)cc1			2950		
N#Cc1sc(=S)n(-c2ccccc2)c1/N=C/c1ccc(Br)cc1				Active	Active
N#Cc1sc(=S)n(CCc2ccccc2)c1/N=C/c1ccc(Br)cc1	0.25 nM	0.067 nM	3.73		
CCCn1c(/N=C/c2ccc(F)cc2)c(C#N)sc1=S			3390		
Nc1nc2c(cnn2CCc2ccccc2)c2nc(-c3ccco3)nn12				Active	Active
CCCCn1c(/N=C/c2ccc(Cl)cc2)c(C#N)sc1=S			2570		
CCCn1c(/N=C/c2ccc(Cl)cc2)c(C#N)sc1=S			0.042		
CCCCn1c(/N=C/c2ccc(Br)cc2)c(C#N)sc1=S			0.013		
N#Cc1sc(=S)n(-c2ccccc2)c1/N=C/c1ccc(F)cc1	0.00063 nM	0.0047 nM	0.13		

Further lines, with some results ahead:

Ki (Adenosine receptor A1)	Ki (Adenosine receptor A2a)	SMILES	Ratio Ki (HEK293)	inhibition (Mus musculus [1])	inhibition (Mus musculus [2])
0.00059 nM		CCn1c(/N=C/c2ccc(F)cc2)c(C#N)sc1=S	5.3e-05		
16.7 nM	0.027 nM	CCCCn1c(/N=C/c2ccc(F)cc2)c(C#N)sc1=S	619		
607 nM	1.8 nM	CCCn1c(/N=C/c2ccc(Br)cc2)c(C#N)sc1=S	337		
0.00074 nM		CCn1c(/N=C/c2ccc(Br)cc2)c(C#N)sc1=S	0.074		
889 nM	2.64 nM	N#Cc1sc(=S)n(CCc2ccccc2)c1/N=C/c1ccc(F)cc1	337		
19.8 nM	1.44 nM	CCn1c(/N=C/c2ccc(Cl)cc2)c(C#N)sc1=S	13.8		
